From ChEMBL document CHEMBL4130626, “α-Arylidene Diacylglycerol-Lactones (DAG-Lactones) as Selective Ras Guanine-Releasing Protein 3 (RasGRP3) Ligands” (J Med Chem, 2018)

Key:
[1] = target: Protein kinase C alpha type (Homo sapiens, UniProt P17252); experiment: Displacement of [3H]PDBu from full length recombinant human PKCalpha expressed in baculovirus expression system after 5 mins by scintillation counting
In short: (§1)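 Competition of [3H]PDBu binding by polyethylene glycol precipitation, with 100 µg/ml phosphatidylserine and ≤0.003% Triton X-100, 5 min at 37 °C. Proteins: full-length purified human PKCα, PKCε; full-length RasGRP1; MBP-RasGRP3 from E. coli BL21(DE3) induced with 0.3 mM IPTG 6 h at room temperature. Ki mean ± SEM of ≥2 experiments, triplicate points.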

[2] = target: T1, Protein kinase C epsilon type (Homo sapiens, UniProt Q02156); experiment: Displacement of [3H]PDBu from full length recombinant human PKCepsilon expressed in baculovirus expression system after 5 mins by scintillation counting; in short: as §1
T1 sequence (Q02156 whole entry): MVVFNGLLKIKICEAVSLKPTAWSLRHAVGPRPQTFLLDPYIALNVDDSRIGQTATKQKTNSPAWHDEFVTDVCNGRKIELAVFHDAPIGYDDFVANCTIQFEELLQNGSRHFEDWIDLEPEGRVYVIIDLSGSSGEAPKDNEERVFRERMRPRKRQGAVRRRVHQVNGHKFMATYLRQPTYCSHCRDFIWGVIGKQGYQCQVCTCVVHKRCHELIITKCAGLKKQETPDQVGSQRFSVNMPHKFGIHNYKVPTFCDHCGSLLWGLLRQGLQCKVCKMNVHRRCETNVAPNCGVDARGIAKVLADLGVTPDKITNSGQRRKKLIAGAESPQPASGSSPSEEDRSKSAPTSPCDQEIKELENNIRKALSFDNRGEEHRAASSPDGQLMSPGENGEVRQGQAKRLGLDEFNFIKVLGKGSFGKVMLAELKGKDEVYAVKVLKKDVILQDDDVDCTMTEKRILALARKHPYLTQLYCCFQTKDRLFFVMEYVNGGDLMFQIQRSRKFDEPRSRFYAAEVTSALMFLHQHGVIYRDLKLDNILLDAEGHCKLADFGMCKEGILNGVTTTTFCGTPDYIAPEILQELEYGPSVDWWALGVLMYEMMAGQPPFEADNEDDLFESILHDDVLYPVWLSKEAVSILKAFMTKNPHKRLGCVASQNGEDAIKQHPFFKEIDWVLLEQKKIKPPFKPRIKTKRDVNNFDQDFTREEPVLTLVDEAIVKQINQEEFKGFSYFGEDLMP

[3] = target: T2, Ras guanyl-releasing protein 3 (Homo sapiens, UniProt Q8IV61); experiment: Displacement of [3H]PDBu from full length MBP-tagged human RasGRP3 expressed in Escherichia coli BL21 (DE3) after 5 mins by scintillation counting; in short: as §1
T2 sequence (Q8IV61 whole entry): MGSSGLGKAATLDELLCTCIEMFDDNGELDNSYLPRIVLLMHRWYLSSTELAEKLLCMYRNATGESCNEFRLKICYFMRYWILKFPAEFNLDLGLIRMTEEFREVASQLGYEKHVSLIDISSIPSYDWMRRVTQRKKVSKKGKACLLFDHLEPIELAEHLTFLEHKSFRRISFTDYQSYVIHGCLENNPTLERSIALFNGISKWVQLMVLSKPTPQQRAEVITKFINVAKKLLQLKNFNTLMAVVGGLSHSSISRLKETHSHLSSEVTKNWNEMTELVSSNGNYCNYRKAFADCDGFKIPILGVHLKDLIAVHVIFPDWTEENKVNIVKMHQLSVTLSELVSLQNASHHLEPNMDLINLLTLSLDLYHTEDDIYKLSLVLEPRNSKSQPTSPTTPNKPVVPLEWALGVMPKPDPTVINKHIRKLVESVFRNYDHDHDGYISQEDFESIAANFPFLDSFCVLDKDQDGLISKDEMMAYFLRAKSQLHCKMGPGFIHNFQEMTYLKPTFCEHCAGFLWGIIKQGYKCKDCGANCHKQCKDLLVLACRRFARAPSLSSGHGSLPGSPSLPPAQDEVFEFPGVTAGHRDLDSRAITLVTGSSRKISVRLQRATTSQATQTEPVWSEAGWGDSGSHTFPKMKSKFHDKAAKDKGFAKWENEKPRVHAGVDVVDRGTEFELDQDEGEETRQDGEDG

## COc1ccc(/C=C2\CC(CO)(COC(=O)c3ccc(Cl)cc3)OC2=O)cc1 (configuration not stated)
[1]
  Ki: 0.0301 µM
[2]
  Ki: 0.0068 µM
[3]
  Ki: 0.00154 µM

## CC(C)(C)C(=O)OCC1(CO)C/C(=C/c2csc3ccccc23)C(=O)O1 (configuration not stated)
[1]
  Ki: 0.037 µM
[2]
  Ki: 0.0125 µM
[3]
  Ki: 0.00426 µM

## Cn1cc(/C=C2/CC(CO)(COC(=O)C(C)(C)C)OC2=O)c2cc([N+](=O)[O-])ccc21 (configuration not stated)
[1]
  Ki: > 30 µM
[2]
  Ki: > 30 µM
[3]
  Ki: 1.39 µM

## CC(C)Cn1cc(/C=C2\CC(CO)(COC(=O)C(C)(C)C)OC2=O)c2ccccc21 (configuration not stated)
[1]
  Ki: 0.0156 µM
[2]
  Ki: 0.0194 µM
[3]
  Ki: 0.00303 µM

## CC(C)(C)C(=O)OCC1(CO)C/C(=C\c2ccc(Cl)cc2)C(=O)O1 (configuration not stated)
[1]
  Ki: 0.0136 µM
[2]
  Ki: 0.00257 µM
[3]
  Ki: 0.00053 µM

## COc1ccc(C(=O)OCC2(CO)C/C(=C\c3ccc(N(C)C)cc3)C(=O)O2)cc1 (configuration not stated)
[1]
  Ki: 0.128 µM
[2]
  Ki: 0.0182 µM
[3]
  Ki: 0.00748 µM

## Cn1cc(/C=C2\CC(CO)(COC(=O)C3CCC(C(C)(C)C)CC3)OC2=O)c2ccccc21 (configuration not stated)
[1]
  Ki: 0.0313 µM
[2]
  Ki: 0.042 µM
[3]
  Ki: 0.00215 µM

## CN(C)c1ccc(C(=O)OCC2(CO)C/C(=C\c3cn(C)c4ccccc34)C(=O)O2)cc1 (configuration not stated)
[1]
  Ki: 0.186 µM
[2]
  Ki: 0.22 µM
[3]
  Ki: 0.0182 µM

## CC(C)(C)C(=O)OCC1(CO)C/C(=C/c2coc3ccccc23)C(=O)O1 (configuration not stated)
[1]
  Ki: 0.0625 µM
[2]
  Ki: 0.0733 µM
[3]
  Ki: 0.0117 µM

## CN(C)c1ccc(/C=C2\CC(CO)(COC(=O)c3ccc(Cl)cc3)OC2=O)cc1 (configuration not stated)
[1]
  Ki: 0.0254 µM
[2]
  Ki: 0.00639 µM
[3]
  Ki: 0.00181 µM

## Cn1cc(/C=C2\CC(CO)(COC(=O)C3CCCCC3)OC2=O)c2ccccc21 (configuration not stated)
[1]
  Ki: 0.112 µM
[2]
  Ki: 0.0982 µM
[3]
  Ki: 0.00286 µM

## CC(C)(C)C(=O)OCC1(CO)C/C(=C\c2csc3ccccc23)C(=O)O1 (configuration not stated)
[1]
  Ki: 0.0288 µM
[2]
  Ki: 0.00817 µM
[3]
  Ki: 0.00167 µM

## COc1ccc2c(c1)c(/C=C1\CC(CO)(COC(=O)C(C)(C)C)OC1=O)cn2C (configuration not stated)
[1]
  Ki: 0.249 µM
[2]
  Ki: 0.208 µM
[3]
  Ki: 0.00476 µM

## COc1ccc(/C=C2\CC(CO)(COC(=O)c3ccc(OC)cc3)OC2=O)cc1 (configuration not stated)
[1]
  Ki: 0.0847 µM
[2]
  Ki: 0.0134 µM
[3]
  Ki: 0.00417 µM

## CN(C)c1ccc(C(=O)OCC2(CO)C/C(=C\c3ccccn3)C(=O)O2)cc1 (configuration not stated)
[1]
  Ki: 1.48 µM
[2]
  Ki: 0.328 µM
[3]
  Ki: 0.271 µM

## CC(C)(C)C(=O)OCC1(CO)C/C(=C\c2coc3ccccc23)C(=O)O1 (configuration not stated)
[1]
  Ki: 0.114 µM
[2]
  Ki: 0.0353 µM
[3]
  Ki: 0.0028 µM

## CC(C)(C)C(=O)OCC1(CO)C/C(=C\c2ccccn2)C(=O)O1 (configuration not stated)
[1]
  Ki: 3.64 µM
[2]
  Ki: 1.12 µM
[3]
  Ki: 0.192 µM

## COc1ccc(/C=C2\CC(CO)(COC(=O)C(C)(C)C)OC2=O)cc1 (configuration not stated)
[1]
  Ki: 0.072 µM
[2]
  Ki: 0.0101 µM
[3]
  Ki: 0.00109 µM

## Cn1nc(/C=C2\CC(CO)(COC(=O)C(C)(C)C)OC2=O)c2ccccc21 (configuration not stated)
[1]
  Ki: 0.184 µM
[2]
  Ki: 0.131 µM
[3]
  Ki: 0.00722 µM

## Cn1cc(/C=C2/CC(CO)(COC(=O)C(C)(C)C)OC2=O)c2cc(Cl)ccc21 (configuration not stated)
[1]
  Ki: 0.0791 µM
[2]
  Ki: 0.104 µM
[3]
  Ki: 0.00432 µM

## O=C1OC(CO)(COC(=O)c2ccc(Cl)cc2)C/C1=C\c1ccccn1 (configuration not stated)
[1]
  Ki: 0.383 µM
[2]
  Ki: 0.0923 µM
[3]
  Ki: 0.029 µM

## Cn1cc(/C=C2\CC(CO)(COC(=O)/C=C/c3ccccn3)OC2=O)c2ccccc21 (configuration not stated)
[1]
  Ki: 2.31 µM
[2]
  Ki: 3.41 µM
[3]
  Ki: 0.0697 µM

## Cn1cc(/C=C2\CC(CO)(COC(=O)C(C)(C)C)OC2=O)c2cc(Cl)ccc21 (configuration not stated)
[1]
  Ki: 0.0423 µM
[2]
  Ki: 0.0393 µM
[3]
  Ki: 0.00101 µM

## COc1ccc(C(=O)OCC2(CO)C/C(=C\c3ccc(Cl)cc3)C(=O)O2)cc1 (configuration not stated)
[1]
  Ki: 0.0276 µM
[2]
  Ki: 0.0071 µM
[3]
  Ki: 0.00225 µM

## COc1ccc(C(=O)OCC2(CO)C/C(=C\c3cn(C)c4ccccc34)C(=O)O2)cc1 (configuration not stated)
[1]
  Ki: 0.446 µM
[2]
  Ki: 0.38 µM
[3]
  Ki: 0.0265 µM

## CCCCCCC(=O)OCC1(CO)C/C(=C\c2cn(C)c3ccccc23)C(=O)O1 (configuration not stated)
[1]
  Ki: 0.135 µM
[2]
  Ki: 0.122 µM
[3]
  Ki: 0.0053 µM

## CN(C)c1ccc(/C=C2\CC(CO)(COC(=O)c3ccc(N(C)C)cc3)OC2=O)cc1 (configuration not stated)
[1]
  Ki: 0.252 µM
[2]
  Ki: 0.0394 µM
[3]
  Ki: 0.0268 µM

## CN(C)c1ccc(C(=O)OCC2(CO)C/C(=C\c3ccc(Cl)cc3)C(=O)O2)cc1 (configuration not stated)
[1]
  Ki: 0.0304 µM
[2]
  Ki: 0.0095 µM
[3]
  Ki: 0.00273 µM

## Cn1cc(/C=C2\CC(CO)(COC(=O)c3ccc(Cl)cc3)OC2=O)c2ccccc21 (configuration not stated)
[1]
  Ki: 0.146 µM
[2]
  Ki: 0.208 µM
[3]
  Ki: 0.0112 µM

## Cn1cc(/C=C2\CC(CO)(COC(=O)/C=C/c3ccccc3)OC2=O)c2ccccc21 (configuration not stated)
[1]
  Ki: 0.439 µM
[2]
  Ki: 0.672 µM
[3]
  Ki: 0.025 µM

## COc1ccc(/C=C2\CC(CO)(COC(=O)c3ccc(N(C)C)cc3)OC2=O)cc1 (configuration not stated)
[1]
  Ki: 0.0822 µM
[2]
  Ki: 0.0183 µM
[3]
  Ki: 0.007 µM

## Cn1cc(/C=C/C(=O)OCC2(CO)C/C(=C\c3cn(C)c4ccccc34)C(=O)O2)c2ccccc21 (configuration not stated)
[1]
  Ki: 0.375 µM
[2]
  Ki: 0.78 µM
[3]
  Ki: 0.0157 µM

## CC(C)CC(CC(C)C)C(=O)OCC1(CO)C/C(=C\c2cn(C)c3ccccc23)C(=O)O1 (configuration not stated)
[1]
  Ki: 0.039 µM
[2]
  Ki: 0.0415 µM
[3]
  Ki: 0.00507 µM

## COc1ccc(C(=O)OCC2(CO)C/C(=C\c3ccccn3)C(=O)O2)cc1 (configuration not stated)
[1]
  Ki: 1.19 µM
[2]
  Ki: 0.199 µM
[3]
  Ki: 0.0897 µM

## CCCCn1cc(/C=C2\CC(CO)(COC(=O)C(C)(C)C)OC2=O)c2ccccc21 (configuration not stated)
[1]
  Ki: 0.0256 µM
[2]
  Ki: 0.0192 µM
[3]
  Ki: 0.00187 µM

## CC(C)(C)C(=O)OCC1(CO)C/C(=C\c2cn(CC3CC3)c3ccccc23)C(=O)O1 (configuration not stated)
[1]
  Ki: 0.029 µM
[2]
  Ki: 0.0606 µM
[3]
  Ki: 0.00358 µM

## O=C1OC(CO)(COC(=O)c2ccc(Cl)cc2)C/C1=C\c1ccc(Cl)cc1 (configuration not stated)
[1]
  Ki: 0.0252 µM
[2]
  Ki: 0.00651 µM
[3]
  Ki: 0.00269 µM

## CCCC(CCC)C(=O)OCC1(CO)C/C(=C\c2cn(C)c3ccccc23)C(=O)O1 (configuration not stated)
[1]
  Ki: 0.0317 µM
[2]
  Ki: 0.0428 µM
[3]
  Ki: 0.00084 µM

## CN(C)c1ccc(/C=C2\CC(CO)(COC(=O)C(C)(C)C)OC2=O)cc1 (configuration not stated)
[1]
  Ki: 0.0659 µM
[2]
  Ki: 0.00787 µM
[3]
  Ki: 0.00107 µM
